Structures are written as SMILES. A value given as a limit tells only on which side of the number the result lay.

The target of test [1] is C-C chemokine receptor type 5 (Homo sapiens, UniProt P51681). Description: Inhibitory effect on Chemokine binding to C-C chemokine receptor type 5 using [125I]RANTES. Put shortly: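 CHO/CCR5 cells (5 × 10⁴ cells/100 μL) cultured 24 h at 37 °C, then medium replaced with Ham's F-12 binding buffer containing 20 mM Hepes and 0.5% BSA, pH 7.2. Binding with [125I]RANTES (2000 Ci/mmol) plus graded compound concentrations, room temperature, 40 min. Free ligand removed by washing with cold PBS; cell-bound radioactivity counted. IC50 = 50% inhibition of binding; means of duplicate separate experiments (one compound triplicate).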

For test [2], the target named is T1, C-C chemokine receptor type 3 (Homo sapiens, UniProt P51677).
T1 sequence (P51677 whole entry): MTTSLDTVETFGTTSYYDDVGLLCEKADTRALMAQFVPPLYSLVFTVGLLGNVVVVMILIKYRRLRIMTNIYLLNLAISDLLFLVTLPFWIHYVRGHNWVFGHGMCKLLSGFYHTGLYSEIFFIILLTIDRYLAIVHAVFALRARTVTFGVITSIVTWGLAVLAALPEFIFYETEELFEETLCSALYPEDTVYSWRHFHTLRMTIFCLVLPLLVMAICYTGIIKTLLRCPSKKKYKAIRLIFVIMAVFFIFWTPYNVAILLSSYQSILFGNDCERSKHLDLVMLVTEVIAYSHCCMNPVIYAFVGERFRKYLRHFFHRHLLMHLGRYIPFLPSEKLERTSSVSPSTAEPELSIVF
Description: Inhibitory effect on the binding of [125I]- eotaxin to C-C chemokine receptor type 3- expressing CHO cells. Type of test: cell-based. The method in brief: (§1)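 Whole-cell radioligand binding on CHO cells expressing CCR1 ([125I]RANTES), CCR3 ([125I]eotaxin) or CCR4 ([125I]TARC). Cells were seeded and cultured 24 h at 37 °C. Binding ran in Ham's F-12 with 20 mM Hepes and 0.5% BSA, pH 7.2, at room temperature for 40 min with graded compound. After a cold-PBS wash, cell-bound radioactivity was counted. Means ± SEM of ≥3 separate experiments.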

For test [3], the target named is T2, C-C chemokine receptor type 1 (Homo sapiens, UniProt P32246).
T2 sequence (P32246 whole entry): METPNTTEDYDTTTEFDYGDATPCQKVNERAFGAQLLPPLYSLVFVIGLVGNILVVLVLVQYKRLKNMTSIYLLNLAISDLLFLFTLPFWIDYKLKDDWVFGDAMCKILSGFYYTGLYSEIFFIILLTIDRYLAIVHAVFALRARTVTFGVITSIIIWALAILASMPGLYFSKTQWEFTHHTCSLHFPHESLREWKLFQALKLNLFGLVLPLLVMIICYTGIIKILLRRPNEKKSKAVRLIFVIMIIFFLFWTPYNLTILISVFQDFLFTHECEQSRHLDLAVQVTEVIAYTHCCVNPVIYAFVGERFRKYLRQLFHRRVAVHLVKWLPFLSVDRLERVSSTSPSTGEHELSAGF
Kind of test: Inhibitory effect on the binding of [125I]RANTES to C-C chemokine receptor type 1-expressing CHO cells. In kind it is cell-based. The method in brief:
as §1

For test [4], the target named is C-C chemokine receptor type 2 (Homo sapiens, UniProt P41597). Kind of test: Inhibitory effect on the binding of [125I]- MCP-1 to C-C chemokine receptor type 2-expressing CHO cells. Type of test: cell-based. The method in brief:
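CCR2b-expressing CHO cells (5 × 10⁴ cells/100 μL) cultured 24 h at 37 °C. Medium replaced with binding buffer: Ham's F-12, 20 mM Hepes, 0.5% BSA, pH 7.2. [125I]MCP-1 binding run at room temperature for 40 min with graded test-compound concentrations. Free ligand washed off with cold PBS; cell-associated radioactivity counted by scintillation.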

In test [5] the target is T3, C-C chemokine receptor type 4 (Homo sapiens, UniProt P51679).
T3 sequence (P51679 whole entry): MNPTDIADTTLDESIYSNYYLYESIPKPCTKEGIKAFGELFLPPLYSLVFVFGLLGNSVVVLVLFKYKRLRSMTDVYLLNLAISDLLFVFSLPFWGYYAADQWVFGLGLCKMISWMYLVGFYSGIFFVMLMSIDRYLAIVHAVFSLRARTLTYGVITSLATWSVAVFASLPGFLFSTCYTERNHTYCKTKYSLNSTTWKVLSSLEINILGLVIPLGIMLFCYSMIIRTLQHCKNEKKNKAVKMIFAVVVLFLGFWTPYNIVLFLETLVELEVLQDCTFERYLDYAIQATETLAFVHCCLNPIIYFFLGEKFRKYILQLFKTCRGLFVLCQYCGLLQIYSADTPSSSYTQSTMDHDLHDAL
Kind of test: Inhibitory effect on the binding of [125I]TARC to C-C chemokine receptor type 4-expressing CHO cells. Type of test: cell-based. The method in brief:
as §1

The nature of test [6]: Inhibitory effects on HIV-1 (Ba-L) replication was evaluated in MAGI-CCR5 cells. Type of test: functional, cell-based. Particulars: Homo sapiens.
Test [7] relates to Human immunodeficiency virus 1. Kind of test: Inhibitory effects on HIV-1 (Ba-L) replication was evaluated in PBMCs. In kind it is functional, organism-based.

Chain of C-C chemokine receptor type 5 (P51681 whole entry): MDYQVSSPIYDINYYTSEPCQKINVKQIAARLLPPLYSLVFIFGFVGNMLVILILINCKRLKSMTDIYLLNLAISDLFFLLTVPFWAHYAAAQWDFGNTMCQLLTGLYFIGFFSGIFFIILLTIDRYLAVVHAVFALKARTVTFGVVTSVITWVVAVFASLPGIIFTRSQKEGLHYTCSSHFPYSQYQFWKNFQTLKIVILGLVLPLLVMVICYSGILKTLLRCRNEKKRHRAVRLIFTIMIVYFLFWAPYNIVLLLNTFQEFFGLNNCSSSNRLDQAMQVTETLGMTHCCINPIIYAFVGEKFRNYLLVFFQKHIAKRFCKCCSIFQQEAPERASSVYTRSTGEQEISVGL
Chain of C-C chemokine receptor type 2 (P41597 whole entry): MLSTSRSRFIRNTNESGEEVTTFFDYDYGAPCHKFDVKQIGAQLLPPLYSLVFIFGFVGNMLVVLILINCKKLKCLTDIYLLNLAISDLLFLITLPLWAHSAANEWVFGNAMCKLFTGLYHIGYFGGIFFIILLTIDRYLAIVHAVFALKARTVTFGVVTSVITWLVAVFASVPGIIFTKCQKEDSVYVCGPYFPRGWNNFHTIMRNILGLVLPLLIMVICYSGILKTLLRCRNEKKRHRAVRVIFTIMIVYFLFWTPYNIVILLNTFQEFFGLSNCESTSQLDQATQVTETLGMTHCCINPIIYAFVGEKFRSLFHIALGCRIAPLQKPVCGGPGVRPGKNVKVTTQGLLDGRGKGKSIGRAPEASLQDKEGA

One may read the IC50 as the concentration that gives 50% inhibition. Consider `CC[N+](CC)(CC)Cc1ccc(NC(=O)C2=Cc3cc(-c4ccccc4)ccc3CC2)cc1`, for which the IC50 in test [1] was determined as 840 nM.

`Cc1ccc(-c2ccc3c(c2)C=C(C(=O)Nc2ccc(C[N+](C)(C)C4CCOCC4)cc2)CCO3)cc1` gave an IC50 in test [1] of 1.4 nM.

For the compound `CCOc1ccc(-c2ccc3c(c2)C=C(C(=O)Nc2ccc(C[N+](C)(C)C4CCOCC4)cc2)CCO3)cc1`, the IC50 in test [1] turned out to be 1.8 nM.

As for `C[N+]1(Cc2ccc(NC(=O)C3=Cc4cc(-c5ccccc5)ccc4CC3)cc2)CCCCCC1`, in test [1], the IC50 worked out at 380 nM.

Consider `Cc1ccc(-c2ccc3c(c2)C=C(C(=O)Nc2ccc(C[N+](C)(C)CCCO)cc2)CCO3)cc1`, for which the IC50 in test [1] amounted to 6.8 nM.

For `CCC(CC)[N+](C)(C)Cc1ccc(NC(=O)C2=Cc3cc(-c4ccc(C)cc4)ccc3OCC2)cc1`, the IC50 in test [1] came to 3.3 nM.

As for `Cc1ccc(-c2ccc3c(c2)C=C(C(=O)Nc2ccc(C[N+]4(C)CCCCC4)cc2)CC3)cc1`, in test [1], the IC50 came out at 240 nM.

In general, EC50 refers to the concentration needed to bring the measured effect to its halfway point. Higher therefore signals lower potency in that assay. As to `Cc1ccc(-c2ccc3c(c2)C=C(C(=O)Nc2ccc(C[N+](C)(C)C4CCOCC4)cc2)CCC3)cc1` [listing 1 of 2 here], the IC50 in test [1] is 1.4 nM; in test [2], above 10000 nM; in test [3] it was above 10000 nM; in test [4], 27 nM; in test [5], above 10000 nM. Moreover, the EC50 in test [6] is 1.2 nM; in test [7], 3.7 nM.

With `C[N+](C)(Cc1ccc(NC(=O)C2=Cc3cc(-c4ccc(C(F)(F)F)cc4)ccc3OCC2)cc1)C1CCOCC1`, in test [1], the IC50 turned out to be 1.5 nM.

For the compound `Cc1ccc(-c2ccc3c(c2)C=C(C(=O)Nc2ccc(C[N+](C)(C)C4CCSCC4)cc2)CCO3)cc1`, in test [1], the IC50 came to 3.1 nM.

`Cc1ccc(-c2ccc3c(c2)C=C(C(=O)Nc2ccc(C[N+]4(C)CCCCC4)cc2)CCO3)cc1`: the IC50 in test [1] worked out at 43 nM.

Turning to `C[N+](C)(Cc1ccc(NC(=O)C2=Cc3cc(-c4ccc(N5CCCC5)cc4)ccc3CCC2)cc1)C1CCOCC1`, the IC50 in test [1] is 3.8 nM.

Consider `C[N+](C)(Cc1ccc(NC(=O)C2=Cc3cc(-c4ccc(N5CCCCC5)cc4)ccc3CCC2)cc1)C1CCOCC1`, for which the half-inhibitory concentration (IC50) in test [1] was 2.2 nM.

In the case of `CCCC[P+](CCCC)(CCCC)Cc1ccc(NC(=O)/C=C/c2cccc(-c3ccc(C)cc3)c2)cc1`, in test [1], the IC50 stood at 620 nM.

For `Cc1ccc(-c2ccc3c(c2)C=C(C(=O)Nc2ccc(C[N+]4(C)CCCCC4)cc2)CCC3)cc1`, the IC50 in test [1] was 25 nM.

In test [1], `Cc1ccc(-c2ccc3c(c2)C=C(C(=O)Nc2ccc(C[N+](C)(C)C4CCC(=O)CC4)cc2)CCO3)cc1` showed an IC50 of 4.5 nM.

`C[N+]1(CCc2ccc(NC(=O)C3=Cc4cc(-c5ccccc5)ccc4CC3)cc2)CCCCC1`: the IC50 in test [1] turned out to be 1100 nM.

In turn, `Cc1ccc(-c2ccc3c(c2)C=C(C(=O)Nc2ccc(CC[N+]4(C)CCCCC4)cc2)CCO3)cc1` gave an IC50 in test [1] of 110 nM.

For the compound `Cc1ccc(-c2ccc3c(c2)C=C(C(=O)Nc2ccc(C[N+](C)(C)C4CCOCC4)cc2)CCC3)cc1` [listing 2 of 2 here], the concentration for half-maximal inhibition (IC50) in test [1] worked out at 1.8 nM.

Consider `Cc1ccc(-c2ccc3c(c2)C=C(C(=O)Nc2ccc(C[N+]4(C)CCCCC4)cc2)CO3)cc1`, for which, in test [1], the IC50 turned out to be 660 nM.

`Cc1cccc[n+]1Cc1ccc(NC(=O)C2=Cc3cc(-c4ccccc4)ccc3CC2)cc1` had a 50% inhibitory concentration (IC50) in test [1] of 3200 nM.

For the compound `C[N+]1(Cc2ccc(NC(=O)C3=Cc4cc(-c5ccccc5)ccc4CC3)cc2)CCOCC1`, in test [1], the IC50 turned out to be 1200 nM.

Regarding `C[N+]1(Cc2ccc(NC(=O)C3=Cc4cc(-c5ccccc5)ccc4CC3)cc2)CCCC1`, in test [1], the concentration for half-maximal inhibition (IC50) amounted to 430 nM.

Regarding `Cc1ccc(-c2cccc(/C=C/C(=O)Nc3ccc(C[N+]4(C)CCCCC4)cc3)c2)cc1`, in test [1], the IC50 was determined as 570 nM.

In turn, `C[N+]1(Cc2ccc(NC(=O)C3=Cc4cc(-c5ccccc5)ccc4CC3)cc2)CCCCC1` showed an IC50 in test [1] of 390 nM.

Values taken from ChEMBL document CHEMBL1133188, “Discovery of novel, potent, and selective small-molecule CCR5 antagonists as anti-HIV-1 agents: synthesis and biological evaluation of anilide derivatives with a quaternary ammonium moiety” (J Med Chem, 2000).
